These results are taken from ChEMBL document CHEMBL1155359 (Bioorg Med Chem Lett, 2009).

Each structure is given as a SMILES string.

One series concerns the target hERG (KCNH2) (Homo sapiens, UniProt Q12809). The series can be described thus: (§1) Inhibition of human ERG in L929 cells at 10 uM by whole cell patch-clamp assay. To be noted: human.
For a further series, the target named is Histamine H1 receptor (Homo sapiens, UniProt P35367). In words: Displacement of [3H]pyrilamine from human recombinant histamine H1 receptor expressed in CHO cell by Betaplate scintillation counting. It counts as cell-based. Background: Loss of bound radioactivity is the signal in a displacement assay; it reports binding, not function.
Chain of Histamine H1 receptor (P35367 whole entry): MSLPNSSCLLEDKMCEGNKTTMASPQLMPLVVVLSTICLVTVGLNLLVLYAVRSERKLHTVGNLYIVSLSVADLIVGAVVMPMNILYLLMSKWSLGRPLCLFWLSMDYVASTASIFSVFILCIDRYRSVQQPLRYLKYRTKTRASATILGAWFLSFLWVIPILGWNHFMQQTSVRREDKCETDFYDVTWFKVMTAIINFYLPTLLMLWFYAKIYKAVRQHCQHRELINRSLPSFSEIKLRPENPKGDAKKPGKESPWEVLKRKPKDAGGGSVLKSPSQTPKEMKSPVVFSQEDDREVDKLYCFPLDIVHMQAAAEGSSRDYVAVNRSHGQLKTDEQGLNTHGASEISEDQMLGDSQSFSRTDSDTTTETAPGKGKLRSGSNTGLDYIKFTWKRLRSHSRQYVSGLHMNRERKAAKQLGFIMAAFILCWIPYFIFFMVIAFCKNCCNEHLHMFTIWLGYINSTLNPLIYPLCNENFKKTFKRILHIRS
The target in series [1] is T1, Voltage-gated inwardly rectifying potassium channel KCNH2 (Homo sapiens, UniProt Q12809). The description is as §1.
T1 sequence (Q12809 whole entry): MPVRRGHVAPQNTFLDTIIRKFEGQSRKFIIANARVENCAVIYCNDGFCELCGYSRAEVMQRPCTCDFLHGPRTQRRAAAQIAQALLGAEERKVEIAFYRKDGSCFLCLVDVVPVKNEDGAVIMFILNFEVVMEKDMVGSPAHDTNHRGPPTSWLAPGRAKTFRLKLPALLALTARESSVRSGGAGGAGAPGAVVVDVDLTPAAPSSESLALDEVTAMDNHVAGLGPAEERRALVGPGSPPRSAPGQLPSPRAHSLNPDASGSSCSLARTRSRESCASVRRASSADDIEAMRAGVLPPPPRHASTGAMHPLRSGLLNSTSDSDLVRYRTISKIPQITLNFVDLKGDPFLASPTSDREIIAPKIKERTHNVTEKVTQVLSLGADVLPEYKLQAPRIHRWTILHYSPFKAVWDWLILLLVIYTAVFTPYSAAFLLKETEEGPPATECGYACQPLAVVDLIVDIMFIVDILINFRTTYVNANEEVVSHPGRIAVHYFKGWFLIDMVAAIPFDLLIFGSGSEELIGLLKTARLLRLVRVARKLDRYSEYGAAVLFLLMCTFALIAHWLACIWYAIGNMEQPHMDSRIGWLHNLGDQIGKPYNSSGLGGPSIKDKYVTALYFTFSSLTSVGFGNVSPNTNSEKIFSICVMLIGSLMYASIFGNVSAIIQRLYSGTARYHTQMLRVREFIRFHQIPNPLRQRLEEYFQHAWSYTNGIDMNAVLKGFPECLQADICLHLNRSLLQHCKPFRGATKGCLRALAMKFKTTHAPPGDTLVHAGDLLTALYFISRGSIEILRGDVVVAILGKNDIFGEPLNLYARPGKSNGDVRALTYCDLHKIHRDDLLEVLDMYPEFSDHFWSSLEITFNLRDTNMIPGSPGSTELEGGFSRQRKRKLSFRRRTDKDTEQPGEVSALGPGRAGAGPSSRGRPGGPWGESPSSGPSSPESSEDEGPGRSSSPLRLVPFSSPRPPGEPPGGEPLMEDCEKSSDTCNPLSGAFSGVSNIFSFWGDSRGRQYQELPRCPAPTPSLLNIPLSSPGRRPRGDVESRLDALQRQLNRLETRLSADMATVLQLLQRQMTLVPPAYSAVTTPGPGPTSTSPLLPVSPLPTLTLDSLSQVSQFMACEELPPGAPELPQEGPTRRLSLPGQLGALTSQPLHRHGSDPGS
Series [2] deals with Cavia porcellus. The series can be described thus: Cardiovascular toxicity in Hartley guinea pig assessed as QTc prolongation at 50 mg/kg, iv after 30 mins by ECG. The format is organism-based. Details: dose 50 mg/kg, route intravenous; call rule not given here. The settings on record: in vivo, 0.5 h.
Series [3] deals with T1, Voltage-gated inwardly rectifying potassium channel KCNH2. The series can be described thus: Inhibition of human ERG in L929 cells by whole cell patch-clamp assay.
The test system of series [4] is Cavia porcellus. In words: Cardiovascular toxicity in iv dosed Hartley guinea pig QTc prolongation after 30 mins by ECG. It counts as organism-based. The settings on record: in vivo, 0.5 h. The procedure, abridged: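 Guinea pig in vivo QTc test; potency is reported as the minimum effective dose (MED) in mg/kg.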
The subject of series [5] is Cavia porcellus. The series can be described thus: Antihistamine activity in iv dosed Hartley guinea pig assessed as inhibition of histamine-induced bronchoconstriction pretreated before histamine challenge. It counts as functional. The procedure, abridged:
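Guinea pig in vivo antihistamine test; potency is reported as an ED50 in mg/kg.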

For series [6], the system named is Cavia porcellus. In words: Cardiovascular toxicity in Hartley guinea pig assessed as QTc prolongation at 100 mg/kg, iv after 30 mins by ECG. It counts as organism-based. Details: dose 100 mg/kg, route intravenous. To be noted: in vivo, 0.5 h.
Where [7] appears, read: L929 cells expressing human ERG.

Chain of hERG (KCNH2) (Q12809 whole entry): as above

Regarding `COC(=O)c1ccc(CCCCN2CCC(C(O)(c3ccccc3)c3ccccc3)CC2)cc1`, 10 µM produced 100% inhibition against hERG (KCNH2) (setting [7]). The inhibition constant Ki on Histamine H1 receptor (read-out: Ki) worked out at 20 nM.
For the compound `O=C(O)c1ccc(CCCCN2CCC(C(O)(c3ccccc3)c3ccccc3)CC2)cc1`, 10 µM produced 56% inhibition against hERG (KCNH2) (l929). Besides, the IC50 in series [1] and in series [3] was 11000 nM each time. Further, the MED with Cavia porcellus [2] is more than 50 mg/kg; in the series on Cavia porcellus [4] it was “Not Active”. At Histamine H1 receptor (read-out: Ki), the inhibition constant Ki worked out at 203 nM. Further, in the series with Cavia porcellus [5], the ED50 is 0.1 mg/kg.
With `Cc1ccc(CCCN2CCC(C(O)(c3ccccc3)c3ccccc3)CC2)cc1`, the Ki on Histamine H1 receptor (read-out: Ki) was found to be 155 nM.
Turning to `Cc1ccc(CCCCN2CCC(CO)CC2)cc1`, the inhibition at 10 µM on hERG (KCNH2) (setting [7]) amounted to 54%. Moreover, at Histamine H1 receptor (cho), the Ki entry was “Not Active”.
For `Cc1ccc(CCCCC2CCC(C(O)(c3ccccc3)c3ccccc3)CC2)cc1` (stereo not given) the same measures were 35% and “Not Active”.
`Cc1ccc(CCCCN2CCCCC2)cc1` registered an inhibition at 10 µM against hERG (KCNH2) (setting [7]) of 71%. Moreover, the inhibition constant (Ki) on Histamine H1 receptor (read-out: Ki) stood at 3200 nM.
On hERG (KCNH2) (setting [7]), `CC1CCC(CCCCN2CCC(C(O)(c3ccccc3)c3ccccc3)CC2)CC1` (stereo not given) came in with an inhibition at 10 µM of 85%. Also, the Ki on Histamine H1 receptor (read-out: Ki) is 61 nM.
As for `Cc1ccc(CCCCN2CCC(C(O)(c3ccccc3)c3ccccc3)CC2)cc1`, in the series on Cavia porcellus [4], the MED turned out to be 0.1 mg/kg. For the same compound, the inhibition constant (Ki) at Histamine H1 receptor (read-out: Ki) was found to be 39 nM. In the series on Cavia porcellus [5], the ED50 is 0.9 mg/kg.
`Cc1ccc(CN2CCC(C(O)(c3ccccc3)c3ccccc3)CC2)cc1` had an inhibition at 10 µM against hERG (KCNH2) (setting [7]) of 100%. Moreover, on Histamine H1 receptor (read-out: Ki), the Ki turned out to be 16 nM.
For `Cc1ccc(CCN2CCC(C(O)(c3ccccc3)c3ccccc3)CC2)cc1`, at hERG (KCNH2) (setting [7]), the inhibition at 10 µM came to 100%. The Ki on Histamine H1 receptor (read-out: Ki) was determined as 64 nM.
Consider `Cc1ccc(CCCC(=O)N2CCC(C(O)(c3ccccc3)c3ccccc3)CC2)cc1`, for which, at hERG (KCNH2) (setting [7]), the inhibition at 10 µM stood at 11%. For the same compound, at Histamine H1 receptor (cho), the Ki entry is listed as “Not Active”.
On hERG (KCNH2) (setting [7]), `Cc1ccc(CCCCN2CCC(C(O)c3ccccc3)CC2)cc1` (stereo not given) displayed an inhibition at 10 µM of 97%. The Ki on Histamine H1 receptor (read-out: Ki) was determined as 121 nM.
In the case of `CC(C)(C(=O)O)c1ccc(C(O)CCCN2CCC(C(O)(c3ccccc3)c3ccccc3)CC2)cc1` (racemic) [FEXOFENADINE], the results for the MED entry in the series with Cavia porcellus [4] and with Cavia porcellus [6] were “Not Active” and more than 100 mg/kg, respectively. Further, in the series with Cavia porcellus [5], the ED50 was found to be 0.08 mg/kg.
The compound `CC(C)(C)c1ccc(C(O)CCCN2CCC(C(O)(c3ccccc3)c3ccccc3)CC2)cc1` (racemic) [TERFENADINE] displayed an MED with Cavia porcellus [4] of 0.03 mg/kg. The ED50 with Cavia porcellus [5] was found to be 0.8 mg/kg.
As to `OC(c1ccccc1)(c1ccccc1)C1CCNCC1` [AZACYCLONOL], the Ki at Histamine H1 receptor (read-out: Ki) turned out to be 659 nM.

As usually defined, the inhibition is how much of the control response was suppressed. A high value points to a strong effect. As usually defined, the Ki is a dissociation constant, usually derived from enzyme kinetics or from competition with a known ligand. As a reminder, the IC50 is the concentration needed to halve the response being measured. Read a low IC50 as higher potency. The ED50 is the midpoint of the dose-response relation.
